Assay results taken from ChEMBL document CHEMBL4177561, “Development of Selective, Orally Active GPR4 Antagonists with Modulatory Effects on Nociception, Inflammation, and Angiogenesis” (J Med Chem, 2017).

Tests used:
[1] = Clearance in Sprague-Dawley rat at 1 mg/kg, iv; assay type: ADME, organism-based; details: in vivo
In short: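 Female Sprague-Dawley rats with femoral artery and vein catheters received a single iv dose of 1 mg/kg in NMP:PEG200 (30:70). Clearance is the mean ± SD of four animals.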

Rattus norvegicus = assay: Dose normalized AUC in Sprague-Dawley rat at 3 mg/kg, po; assay type: ADME, organism-based; details: in vivo
In short: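 Catheterized female Sprague-Dawley rats received a single oral dose of 3 mg/kg as a suspension in CMC:water:Tween 80 (0.5:99:0.5). This followed a 48 h wash-out after iv dosing in the same animals.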

[2] = Drug level in blood of methylated BSA and complete Freund's adjuvant sensitized Lewis rat antigen-induced arthritis model at 30 mg/kg, po bid for 7 days and measured 2 hrs post dose; assay type: ADME, organism-based; details: read-out: Drug uptake
In short: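 Lewis rat AIA model, 30 mg/kg po bid. Blood concentration was measured on day 7 at 2 h post dose. Values are the mean of n = 5.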

[3] = Drug level in blood of FVB mouse chamber implant model at 30 mg/kg, po bid for 4 days measured at 16 hrs on day 4; details: read-out: Drug uptake
[4] = Drug level in blood of FVB mouse chamber implant model at 30 mg/kg, po bid for 4 days measured at 2 hrs on day 4; details: read-out: Drug uptake

clearance [1] [mL/min/kg] | AUC/dose (Rattus norvegicus) [µmol·h/L] | concentration at 16 h [3] [µM] | concentration at 2 h [4] [µM] | Compound | concentration at 2 h [2] [µM]
28 | 1.2 | – | – | CCc1nn2c(C)cc(C)nc2c1Cc1ccc(CCC(=O)N2CCNCC2)cc1 | –
49 | 0.53 | – | – | CCc1nn2c(C)cc(C)nc2c1Cc1ccc(CCCC2(O)CCNCC2)cc1 | –

Second part, the compound before the results:

Compound | clearance [1] [mL/min/kg] | AUC/dose (Rattus norvegicus) [µmol·h/L] | concentration at 16 h [3] [µM] | concentration at 2 h [4] [µM] | concentration at 2 h [2] [µM]
CCc1nn2c(C)cc(C)nc2c1Cc1ccc(/C=C/CN2CCN(C[C@@H](O)CO)CC2)cc1 | 11 | 5.1 | – | – | –
CCc1nn2c(C)cc(C)nc2c1Cc1ccc(CCC(O)C2CCNCC2)cc1 (centres undefined) | 31 | 0.49 | – | – | –
CCc1nn2c(C)cc(C)nc2c1Cc1ccc(/C=C/CN2CCNC(=O)C2)cc1 | 4 | 13.6 | – | – | 23
CCc1nn2c(C)cc(C)nc2c1Cc1ccc(/C=C/CN2CCN(C(C)C)CC2)cc1 | 12 | 3.2 | – | – | –
CCc1nn2c(C)cc(C)nc2c1Cc1ccc(-c2nnc(C3CCNCC3)o2)cc1 | 6 | 6.7 | 0.09 | 9.03 | –
CCc1nn2c(C)cc(C)nc2c1Cc1ccc(CCCN2CCN(C(C)C)CC2)cc1 | 29 | 1.1 | – | – | –
